Data published in ChEMBL document CHEMBL1250458, “Targeting the ICB2 site of the topoisomerase IIalpha promoter with a formamido-pyrrole-imidazole-pyrrole H-pin polyamide” (Bioorg Med Chem, 2010).
Calls of active or inactive are those of the source. The calls are words filed in the database; no cut-off is given here.

Legend:
[1] = tested on: Nucleic Acid; experiment: Binding affinity to ICB2 site of topoisomerase 2alpha cognate sequence TACGAT by circular dichroism spectra analysis; type: nucleic-acid assay
How it was run: (§1)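 CD spectra recorded in a 1 mm cuvette with 2.4 nm bandpass, integration time set as a function of PMT high volts. PO45 buffer (10 mM phosphate, 50 mM Na+, 1 mM EDTA, pH 6.2); run in duplicate.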

[2] = tested on: Nucleic Acid; experiment: Binding affinity to ICB2 site of topoisomerase 2alpha cognate sequence ATCGAT at 6 molar equivalent concentration by circular dichroism spectra analysis; type: nucleic-acid assay; how it was run: as §1
[3] = tested on: Nucleic Acid; experiment: Binding affinity to ICB2 site of topoisomerase 2alpha cognate sequence ATCGAT assessed as change in melting temperature at 3 uM by thermal denaturation; type: nucleic-acid assay
How it was run: (§2)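 Thermal melting by UV spectrophotometry: DNA hairpin 1 µM with compound 3 µM in PO40 buffer (10 mM phosphate, 12.5 mM Na+, 1 mM EDTA, pH 6.2). ΔTm taken as the difference in Tm between ligand-bound and free DNA.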

[4] = tested on: Nucleic Acid; experiment: Binding affinity to ICB2 site of topoisomerase 2alpha cognate sequence TACGAT assessed as change in melting temperature at 3 uM by thermal denaturation; type: nucleic-acid assay; how it was run: as §2
[5] = tested on: Nucleic Acid; experiment: Binding affinity to ICB2 site of topoisomerase 2alpha non-cognate AAATTT assessed as change in melting temperature at 3 uM by thermal denaturation; type: nucleic-acid assay; how it was run: as §2
[6] = tested on: Nucleic Acid; experiment: Binding affinity to biotinylated ICB2 site of topoisomerase 2alpha cognate sequence ATCGAT by surface plasmon resonance assay; type: nucleic-acid assay
How it was run: (§3)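 SPR at 25 °C with biotinylated DNA hairpins immobilized on a chip, in cacodylic acid buffer pH 6.25 with 0.1 M NaCl. Compound injected at a range of concentrations (up to 4 µM) at 25 µL/min with 400 s dissociation; surface regenerated with glycine pH 2.5. Keq derived from steady-state fits.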

[7] = tested on: Nucleic Acid; experiment: Binding affinity to biotin labeled ICB2 site of topoisomerase 2alpha non-cognate AAATTT by surface plasmon resonance assay; type: nucleic-acid assay; how it was run: as §3
[8] = tested on: Nucleic Acid; experiment: Binding affinity to ICB2 site of topoisomerase 2alpha cognate sequence TACGAT by isothermal titration microcalorimetry; type: nucleic-acid assay
How it was run: (§4)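 ITC at 25 °C in PO45 buffer. Compound (100 µM) titrated into 2 µM DNA as 50 injections every 240 s after a 300 s delay. A linear fit was subtracted from the integrated heats to remove non-specific heat, giving ΔH.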

[9] = tested on: Nucleic Acid; experiment: Binding affinity to ICB2 site of topoisomerase 2alpha cognate sequence ATCGAT by isothermal titration microcalorimetry; type: nucleic-acid assay; how it was run: as §4
[10] = tested on: Nucleic Acid; experiment: Binding affinity to ICB2 site of topoisomerase 2alpha non-cognate AAATTT by isothermal titration microcalorimetry; type: nucleic-acid assay; how it was run: as §4
[11] = tested on: Nucleic Acid; experiment: Binding affinity to ICB2 site of topoisomerase 2alpha cognate sequence ATCGAT at 2 uM after 30 mins by DNase I footprinting assay; type: nucleic-acid assay
How it was run: (§5)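 DNase I footprinting on a PCR-made radiolabeled 131-bp fragment. The fragment was incubated 30 min at room temperature with drug in TN buffer (10 mM Tris, 10 mM NaCl, pH 7). It was then cleaved 3 min with 0.02 U DNase I in buffer containing Mg2+/Mn2+ (pH 8.0) and stopped on dry ice. Products were resolved on a denaturing 10% polyacrylamide urea gel.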

[12] = tested on: Nucleic Acid; experiment: Binding affinity to ICB2 site of topoisomerase 2alpha cognate sequence ATCGAT at 1 uM after 30 mins by DNase I footprinting assay; type: nucleic-acid assay; how it was run: as §5
[13] = tested on: Nucleic Acid; experiment: Inhibition of nuclear factor Y binding to ICB2 site of topoisomerase 2alpha cognate sequence TACGAT in mouse NIH/3T3 cells at > 3 uM preincubated for 1 hr by electrophoretic mobility shift assay; type: cell-based; settings: NIH3T3
[14] = tested on: Nucleic Acid; experiment: Inhibition of nuclear factor Y binding to ICB2 site of topoisomerase 2alpha cognate sequence TACGAT in mouse NIH/3T3 cells at > 3 uM treated after addition of probe by electrophoretic mobility shift assay; type: cell-based; settings: NIH3T3
[15] = tested on: NIH3T3; experiment: Inhibition of topoisomerase 2alpha expression in mouse NIH/3T3 cells up to 80 uM after 4 to 24 hrs by Western blotting; type: functional, cell-based
How it was run: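 NIH 3T3 cells held at confluence for 96 h, then treated with compound (40 and 80 µM) for 6 and 24 h. Nuclear extract (50 µg) immunoblotted with polyclonal topoIIα antibody (1:1000), detected by ECL. Lamin A/C used as loading control.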

[16] = tested on: L1210; experiment: Cytotoxicity against mouse L1210 cells after 72 hrs by MTT assay; type: cell-based; settings: L1210, 72 h
How it was run: (§6)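 Cells exposed to a compound concentration gradient for 72 h, then MTT added and developed 4 h. Absorbance read; IC50 taken as the concentration giving 50% growth inhibition versus untreated control.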

[17] = tested on: B16; experiment: Cytotoxicity against mouse B16 cells after 72 hrs by MTT assay; type: cell-based; settings: B16, 72 h; how it was run: as §6

Activity [1] | Activity [2] | ΔTm [3] | ΔTm [4] | ΔTm [5] | Ke [6] | Ke [7] | Activity [8] | Activity [9] | Activity [10] | Activity [11] | Activity [12] | SMILES | Activity [13] | Activity [14] | Activity [15] | IC50 [16] | IC50 [17]
Active | Active | 6 °C | 3 °C | 4 °C | 5 ×10⁵ /M | inactive | Active | Active | inactive | Active | Active | CN(C)CCCNC(=O)c1cc(NC(=O)c2nc(NC(=O)c3cc(NC=O)cn3CCOCCOCCn3cc(NC=O)cc3C(=O)Nc3cn(C)c(C(=O)Nc4cc(C(=O)NCCCN(C)C)n(C)c4)n3)cn2C)cn1C | Active | Active | inactive | > 100 µM | > 100 µM
 |  |  |  |  |  |  |  |  |  | Active | inactive | CN(C)CCCNC(=O)c1cc(NC(=O)c2nc(NC(=O)c3cc(NC=O)cn3C)cn2C)cn1C |  |  |  |  | 
